Source: ChEMBL document CHEMBL1137504, “Effect of indole ethyl isothiocyanates on proliferation, apoptosis, and MAPK signaling in neuroblastoma cell lines” (Bioorg Med Chem Lett, 2007)
One block for each molecule: values may come before it. Calls of active or inactive are those of the source. The calls are words filed in the database; no cut-off is given here.

Key:
[1] = tested on: SMS-KCNR; assay: Cytotoxicity against SMS-KCNR cells after 48 hrs by MTS assay; assay type: functional, cell-based; conditions: Homo sapiens
Procedure, shortened: (§1)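 Cells were seeded at 5 × 10^5 per T75 flask and grown to about 80% confluency. Lines were NB (IMR-32, SH-SY5Y, SMS-KCNR, SK-N-SH) or primary human lung fibroblasts (LF1, passage 10). Cells were exposed to 2.5–40 μM drug for 48 hrs and viability was read by MTS. Triplicates were run, and values are mean ± SD of a representative experiment as % viability of untreated cells.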

[2] = tested on: SH-SY5Y; assay: Cytotoxicity against SH-SY5Y cells after 48 hrs by MTS assay; assay type: functional, cell-based; conditions: Homo sapiens; procedure, shortened: as §1
[3] = tested on: SK-N-SH; assay: Cytotoxicity against human SK-N-SH cells after 48 hrs; assay type: functional, cell-based; procedure, shortened: as §1
[4] = tested on: IMR-32; assay: Cytotoxicity against IMR32 cells after 48 hrs by MTS assay; assay type: functional, cell-based; conditions: Homo sapiens; procedure, shortened: as §1
[5] = tested on: SMS-KCNR; assay: Reduction of SMS-KCNR cell viability at 5 uM after 48 hrs in presence of Z-LEHD-FMK; assay type: functional, cell-based; conditions: Homo sapiens
Procedure, shortened: (§2)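 SMS-KCNR cells were pre-incubated for 2 hrs with 40 μM caspase inhibitor (Z-VAD-FM, Z-DEVD-FMK, Z-IETD-FMK or Z-LEHD-FMK). Drug was then added at 5.0 μM for 48 hrs and viability measured. Triplicates were run, and values are mean ± SD of a representative experiment as % viability of untreated cells.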

[6] = Cell cycle arrest in SMS-KCNR cells by accumulation at G0/G1 phase at 3 uM after 24 hrs by flow cytometry; assay type: functional, cell-based; conditions: Homo sapiens
Procedure, shortened: (§3)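 Cells were plated in 100 mm dishes at 7.5 × 10^5 per dish, left to attach overnight, then exposed to 3.0 μM drug for 12 or 24 hrs. Floating and scraped adherent cells were pooled and fixed in ice-cold 70% ethanol for 30 min. They were stained with 50 μg/mL propidium iodide plus 100 μg/mL RNase, 30 min at 37 °C in the dark. Flow cytometry read 10,000 gated single-cell events per sample. Results are given as % of cells per sub-population, with sub-G0/G1 taken as apoptotic.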

[7] = Induction of apoptosis in SMS-KCNR cells at 3 uM after 24 hrs by flow cytometry; assay type: functional, Homo sapiens; procedure, shortened: as §3
[8] = tested on: SMS-KCNR; assay: Induction of apoptosis in SMS-KCNR cells assessed as increase in caspase 8 activation by Western blotting; assay type: functional, cell-based; conditions: Homo sapiens
Procedure, shortened: (§4)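 SMS-KCNR cells at about 80% confluency were treated with 3 μM drug for the indicated times, then lysed in NP-40 buffer with protease and phosphatase inhibitors. Lysates (50 μg protein per lane) were run on 12% SDS-PAGE and blotted to PVDF. Blots were blocked in 5% milk and probed overnight at 4 °C with 1:1000 primary antibodies in 5% BSA. Targets were phospho and total JNK, p38 and Akt, pro and active caspase-3, -8 and -9, and cleaved PARP-1, with β-actin as loading control.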

[9] = Cell cycle arrest in SMS-KCNR cells by accumulation at G2/M phase at 3 uM after 24 hrs by flow cytometry; assay type: functional, cell-based; conditions: Homo sapiens; procedure, shortened: as §3
[10] = tested on: SMS-KCNR; assay: Inhibition of cell proliferation of SMS-KCNR cells […] after 48 hrs by BrdU assay; assay type: functional, cell-based; conditions: Homo sapiens
Procedure, shortened: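 SMS-KCNR cells were plated at 5 × 10^3 per well, attached overnight, and treated with 300 nM–5 μM drug for 48 hrs. BrdU (10 μM final) was added for a further 6 hrs. Fixed cells were incubated with anti-BrdU–peroxidase for 2 hrs at 37 °C, developed with TMB, stopped with sulfuric acid, and read at 450 nm after blank subtraction. Triplicates were run, expressed as % of untreated absorbance.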

[11] = tested on: SMS-KCNR; assay: Reduction of SMS-KCNR cell viability at 5 uM after 48 hrs in presence of Z-IETD-FMK; assay type: functional, cell-based; conditions: Homo sapiens; procedure, shortened: as §2
[12] = tested on: SMS-KCNR; assay: Reduction of SMS-KCNR cell viability at 5 uM after 48 hrs in presence of Z-VAD-FM; assay type: functional, cell-based; conditions: Homo sapiens; procedure, shortened: as §2
[13] = tested on: SMS-KCNR; assay: Reduction of SMS-KCNR cell viability at 5 uM after 48 hrs in presence of Z-DEVD-FMK; assay type: functional, cell-based; conditions: Homo sapiens; procedure, shortened: as §2
[14] = Cell cycle arrest in SMS-KCNR cells by accumulation at S phase at 3 uM after 12 hrs by flow cytometry; assay type: functional, cell-based; conditions: Homo sapiens; procedure, shortened: as §3
[15] = tested on: SMS-KCNR; assay: Effect on JNK activation in SMS-KCNR cells after 1 hr by Western blotting; assay type: cell-based; conditions: Homo sapiens; procedure, shortened: as §4
[16] = tested on: SMS-KCNR; assay: Induction of apoptosis in SMS-KCNR cells assessed as increase in PARP1 activation by Western blotting; assay type: functional, cell-based; conditions: Homo sapiens; procedure, shortened: as §4
[17] = target: MAP kinase p38 (Homo sapiens) (UniProt O15264+Q15759+Q16539+P53778); assay: Effect on p38 activation in SMS-KCNR cells after 1 hr by Western blotting; assay type: cell-based; procedure, shortened: as §4
[18] = Induction of apoptosis in SMS-KCNR cells at 3 uM after 12 hrs by flow cytometry; assay type: functional, Homo sapiens; procedure, shortened: as §3
[19] = target: RAC-alpha serine/threonine-protein kinase (Homo sapiens) (UniProt P31749); assay: Inhibition of AKT in SMS-KCNR cells after 36 hrs by Western blotting; assay type: cell-based; procedure, shortened: as §4
[20] = tested on: SMS-KCNR; assay: Cytotoxicity against SMS-KCNR cells at 2.5 uM to 5.0 uM after 48 hrs by MTS assay; assay type: functional, cell-based; conditions: Homo sapiens; procedure, shortened: as §1
[21] = Cell cycle arrest in SMS-KCNR cells by accumulation at S phase at 3 uM after 24 hrs by flow cytometry; assay type: functional, cell-based; conditions: Homo sapiens; procedure, shortened: as §3
[22] = tested on: SMS-KCNR; assay: Induction of apoptosis in SMS-KCNR cells assessed as increase in caspase 9 activation by Western blotting; assay type: functional, cell-based; conditions: Homo sapiens; procedure, shortened: as §4
[23] = Cytotoxicity against lung fibroblast cells after 48 hrs by MTS assay; assay type: cell-based; conditions: human; procedure, shortened: as §1
[24] = Cell cycle arrest in SMS-KCNR cells by accumulation at G2/M phase at 3 uM after 12 hrs by flow cytometry; assay type: functional, cell-based; conditions: Homo sapiens; procedure, shortened: as §3
[25] = Cell cycle arrest in SMS-KCNR cells by accumulation at G0/G1 phase at 3 uM after 12 hrs by flow cytometry; assay type: functional, cell-based; conditions: Homo sapiens; procedure, shortened: as §3
[26] = tested on: SMS-KCNR; assay: Induction of apoptosis in SMS-KCNR cells assessed as increase in caspase 3 activation by Western blotting; assay type: functional, cell-based; conditions: Homo sapiens; procedure, shortened: as §4

RAC-alpha serine/threonine-protein kinase (Homo sapiens), sequence (P31749 whole entry): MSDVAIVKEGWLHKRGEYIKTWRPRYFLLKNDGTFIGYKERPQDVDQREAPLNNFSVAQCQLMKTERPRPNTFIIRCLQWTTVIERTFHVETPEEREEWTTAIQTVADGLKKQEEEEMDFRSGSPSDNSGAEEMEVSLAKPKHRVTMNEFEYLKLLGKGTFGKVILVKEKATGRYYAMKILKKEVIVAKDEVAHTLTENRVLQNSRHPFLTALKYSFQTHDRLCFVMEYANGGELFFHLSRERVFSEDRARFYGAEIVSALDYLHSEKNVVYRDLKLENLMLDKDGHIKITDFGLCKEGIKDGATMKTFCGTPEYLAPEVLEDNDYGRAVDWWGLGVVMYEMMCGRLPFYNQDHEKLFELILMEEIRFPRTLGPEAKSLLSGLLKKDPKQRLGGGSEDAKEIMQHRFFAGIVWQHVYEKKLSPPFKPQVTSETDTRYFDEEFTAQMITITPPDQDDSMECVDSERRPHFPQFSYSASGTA

Compound: S=C=NCCc1c[nH]c2ccc(OCc3ccccc3)cc12
Activity [1]: Dose-dependent effect
Activity [2]: Dose-dependent effect
IC50 [3]: < 2500 nM
Activity [4]: Dose-dependent effect

Activity [17]: Active
Activity [19]: Active
Compound: Cc1cccc2c(CCN=C=S)c[nH]c12
Activity [5]: Active
Activity [6]: 68.9%
Activity [7]: 18.8%
Activity [8]: Active
Activity [9]: 24.5%
Activity [10]: Active
Activity [11]: Active
Activity [12]: Active
Activity [13]: Active
Activity [14]: 7.3%
Activity [1]: Dose-dependent effect
Activity [2]: Dose-dependent effect
Activity [15]: Active
Activity [16]: Active
Activity [18]: 19.7%
Activity [20]: Active
Activity [21]: 6.5%
Activity [22]: Active
Activity [23]: Not Active
Activity [24]: 26.3%
IC50 [3]: < 2500 nM
Activity [25]: 66.4%
Activity [26]: Active
Activity [4]: Dose-dependent effect
